Where “and” joins values, the source holds several entries; their conditions need not be identical. Equal entries are not always repeated.
Test system: U2OS
Experiment: Multiplex assay against U2OS
Type: toxicity, cell-based
Details: human, number of replicates 2
Outline: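 Cells stained live at seeding with Hoechst33342, BioTracker Green Microtubule Cytoskeleton Dye, MitoTracker Red and Annexin V Alexa Fluor 680 were imaged on a CQ1 microscope at 37°C and 5% CO2 after compound addition. Their classification by CellPathfinder machine-learning gating ran from Hoechst high-intensity objects versus normal cells, to healthy, pyknosed or fragmented nuclei among normal cells, to mitotic or apoptotic among pyknosed cells. Tubulin, mitochondrial-mass and membrane-permeability phenotypes are per cents of healthy-nucleus cells.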

[1] = 12 h, 0 µM, compound concentration 0 uM
[2] = 12 h, 1 µM, compound concentration 1 uM
[3] = 24 h, 0 µM, compound concentration 0 uM
[4] = 24 h, 1 µM, compound concentration 1 uM
[5] = 48 h, 0 µM, compound concentration 0 uM
[6] = 48 h, 1 µM, compound concentration 1 uM
[7] = 12 h, 10 µM, compound concentration 10 uM
[8] = 24 h, 10 µM, compound concentration 10 uM
[9] = 48 h, 10 µM, compound concentration 10 uM

For `COc1cc(C(N)=O)ccc1Nc1ncc2c(n1)N(CCC(C)C)[C@H](C)C(=O)N2C`, the “Population Apoptotic (%)” value [1] was 42% and 75%, the “Population Healthy Nuclei (%)” value [1] was 45% and 69% and the “Population Hoechst High Intensity Objects (%)” value [1] was 0%. The “Population Membrane Permeable-Phenotype (%)” value [1] was 31% and 42%, the “Population Mitochondria Different-Phenotype (%)” value [1] was 15% and 27% and the “Population Mitotic Cells (%)” value [1] was 57% and 24%. For the same compound, the “Population Normal (%)” value [1] was 100%, the “Population Pyknosed Nuclei (%)” value [1] was 16% and 18% and the “Population Tubulin-Different-Phenotype (%)” value [1] was 78% and 56%. For the same compound, the “Population Apoptotic (%)” value [2] was 100% and 61%, the “Population Healthy Nuclei (%)” value [2] was 66% and 76% and the “Population Hoechst High Intensity Objects (%)” value [2] was 0%. For the same compound, the “Population Membrane Permeable-Phenotype (%)” value [2] was 7% and 1%, the “Population Normal (%)” value [2] was 100% and the “Population Pyknosed Nuclei (%)” value [2] was 4% and 14%. The “Population Tubulin-Different-Phenotype (%)” value [2] was 92% and 81%, the “Population Apoptotic (%)” value [3] was 100% and 89% and the “Population Fragmented Nuclei (%)” value [3] was 46% and 22%. For the same compound, the “Population Healthy Nuclei (%)” value [3] was 41% and 54%, the “Population Hoechst High Intensity Objects (%)” value [3] was 0% and the “Population Membrane Permeable-Phenotype (%)” value [3] was 76% and 33%. For the same compound, the “Population Mitochondria Different-Phenotype (%)” value [3] was 70% and 40%, the “Population Mitotic Cells (%)” value [3] was 0% and 10% and the “Population Normal (%)” value [3] was 100%. The “Population Pyknosed Nuclei (%)” value [3] was 12% and 23%, the “Population Tubulin-Different-Phenotype (%)” value [3] was 88% and 47% and the “Population Apoptotic (%)” value [4] was 66% and 94%. The “Population Healthy Nuclei (%)” value [4] was 32% and 73%, the “Population Hoechst High Intensity Objects (%)” value [4] was 0% and the “Population Normal (%)” value [4] was 100%. The “Population Pyknosed Nuclei (%)” value [4] was 12% and 8%, the “Population Tubulin-Different-Phenotype (%)” value [4] was 87% and 85% and the “Population Apoptotic (%)” value [5] was 75% and 95%. The “Population Fragmented Nuclei (%)” value [5] was 57% and 39%, the “Population Healthy Nuclei (%)” value [5] was 34% and 30% and the “Population Hoechst High Intensity Objects (%)” value [5] was 0%. For the same compound, the “Population Membrane Permeable-Phenotype (%)” value [5] was 82% and 72%, the “Population Mitochondria Different-Phenotype (%)” value [5] was 70% and the “Population Normal (%)” value [5] was 100%. For the same compound, the “Population Tubulin-Different-Phenotype (%)” value [5] was 76% and 82%, the “Population Apoptotic (%)” value [6] was 100% and 84% and the “Population Fragmented Nuclei (%)” value [6] was 61% and 25%. The “Population Hoechst High Intensity Objects (%)” value [6] was 0%, the “Population Mitotic Cells (%)” value [6] was 0% and 15% and the “Population Normal (%)” value [6] was 100%. For the same compound, the “Population Pyknosed Nuclei (%)” value [6] was 17% and 12% and the “Population Tubulin-Different-Phenotype (%)” value [6] was 100% and 93%.

With `c1ccc2c(-c3coc4cc(-c5ccc(N6CCNCC6)cc5)cnc34)ccnc2c1` the “Population Healthy Nuclei (%)” value [2] was 82% and 84%, the “Population Mitochondria Different-Phenotype (%)” value [2] was 0% and 2% and the “Population Normal (%)” value [2] was 100%. For the same compound, the “Population Pyknosed Nuclei (%)” value [2] was 0% and 10%, the “Population Tubulin-Different-Phenotype (%)” value [2] was 84% and 81% and the “Population Apoptotic (%)” value [7] was 93% and 90%. For the same compound, the “Population Healthy Nuclei (%)” value [7] was 0% and 6%, the “Population Mitochondria Different-Phenotype (%)” value [7] was 100% and 75% and the “Population Mitotic Cells (%)” value [7] was 6% and 10%. The “Population Normal (%)” value [7] was 100% and 98%, the “Population Pyknosed Nuclei (%)” value [7] was 95% and 60% and the “Population Tubulin-Different-Phenotype (%)” value [7] was 100%. The “Total Cell Count” value [7] was 163 and 67, the “Population Apoptotic (%)” value [4] was 100% and 76% and the “Population Healthy Nuclei (%)” value [4] was 91% and 82%. For the same compound, the “Population Mitochondria Different-Phenotype (%)” value [4] was 0%, the “Population Mitotic Cells (%)” value [4] was 0% and 23% and the “Population Normal (%)” value [4] was 100%. For the same compound, the “Population Pyknosed Nuclei (%)” value [4] was 2% and 10%, the “Population Tubulin-Different-Phenotype (%)” value [4] was 81% and 82% and the “Population Apoptotic (%)” value [8] was 92% and 87%. The “Population Healthy Nuclei (%)” value [8] was 0% and 4%, the “Population Mitotic Cells (%)” value [8] was 7% and 12% and the “Population Normal (%)” value [8] was 98% and 97%. For the same compound, the “Population Pyknosed Nuclei (%)” value [8] was 93% and 56%, the “Population Tubulin-Different-Phenotype (%)” value [8] was 100% and 66% and the “Total Cell Count” value [8] was 160 and 71. For the same compound, the “Population Apoptotic (%)” value [6] was 75%, the “Population Healthy Nuclei (%)” value [6] was 83% and 84% and the “Population Mitochondria Different-Phenotype (%)” value [6] was 0%. For the same compound, the “Population Mitotic Cells (%)” value [6] was 25%, the “Population Normal (%)” value [6] was 100% and the “Population Pyknosed Nuclei (%)” value [6] was 6% and 10%. The “Population Tubulin-Different-Phenotype (%)” value [6] was 87%, the “Population Apoptotic (%)” value [9] was 91% and the “Population Healthy Nuclei (%)” value [9] was 8% and 1%. For the same compound, the “Population Mitotic Cells (%)” value [9] was 8%, the “Population Normal (%)” value [9] was 98% and the “Population Pyknosed Nuclei (%)” value [9] was 39% and 87%. The “Population Tubulin-Different-Phenotype (%)” value [9] was 57% and 100% and the “Total Cell Count” value [9] was 87 and 164.

In the case of `CN(C)CCCNc1ccnc(Nc2cccc(Cl)c2)n1`, the “Population Apoptotic (%)” value [2] is reported as 60% and 50%, the “Population Fragmented Nuclei (%)” value [2] is reported as 6% and 5% and the “Population Healthy Nuclei (%)” value [2] is reported as 84% and 82%. The “Population Hoechst High Intensity Objects (%)” value [2] was 0%, the “Population Membrane Permeable-Phenotype (%)” value [2] was 0% and the “Population Mitochondria Different-Phenotype (%)” value [2] was 0%. The “Population Mitotic Cells (%)” value [2] was 39% and 50%, the “Population Normal (%)” value [2] was 100% and the “Population Pyknosed Nuclei (%)” value [2] was 9% and 11%. For the same compound, the “Population Tubulin-Different-Phenotype (%)” value [2] was 70% and 42%, the “Population Apoptotic (%)” value [7] was 50% and the “Population Fragmented Nuclei (%)” value [7] was 11% and 17%. The “Population Healthy Nuclei (%)” value [7] was 79% and 67%, the “Population Hoechst High Intensity Objects (%)” value [7] was 0% and the “Population Membrane Permeable-Phenotype (%)” value [7] was 4% and 5%. The “Population Mitochondria Different-Phenotype (%)” value [7] was 4% and 5%, the “Population Mitotic Cells (%)” value [7] was 50% and the “Population Normal (%)” value [7] was 100%. The “Population Pyknosed Nuclei (%)” value [7] was 9% and 14%, the “Population Tubulin-Different-Phenotype (%)” value [7] was 52% and 42% and the “Population Apoptotic (%)” value [4] was 66% and 82%. The “Population Fragmented Nuclei (%)” value [4] was 2% and 4%, the “Population Healthy Nuclei (%)” value [4] was 91% and 88% and the “Population Hoechst High Intensity Objects (%)” value [4] was 0%. For the same compound, the “Population Membrane Permeable-Phenotype (%)” value [4] was 0% and 2%, the “Population Mitochondria Different-Phenotype (%)” value [4] was 0% and 1% and the “Population Mitotic Cells (%)” value [4] was 33% and 17%. For the same compound, the “Population Normal (%)” value [4] was 100%, the “Population Pyknosed Nuclei (%)” value [4] was 6% and 7% and the “Population Tubulin-Different-Phenotype (%)” value [4] was 51% and 74%. The “Population Apoptotic (%)” value [8] was 38% and 33%, the “Population Fragmented Nuclei (%)” value [8] was 14% and 22% and the “Population Healthy Nuclei (%)” value [8] was 67% and 54%. For the same compound, the “Population Hoechst High Intensity Objects (%)” value [8] was 0%, the “Population Membrane Permeable-Phenotype (%)” value [8] was 2% and 6% and the “Population Mitochondria Different-Phenotype (%)” value [8] was 6% and 3%. For the same compound, the “Population Mitotic Cells (%)” value [8] was 61% and 66%, the “Population Normal (%)” value [8] was 100% and the “Population Pyknosed Nuclei (%)” value [8] was 18% and 22%. The “Population Tubulin-Different-Phenotype (%)” value [8] was 64% and 48%, the “Population Apoptotic (%)” value [6] was 70% and 78% and the “Population Fragmented Nuclei (%)” value [6] was 5% and 3%. For the same compound, the “Population Healthy Nuclei (%)” value [6] was 81% and 89%, the “Population Hoechst High Intensity Objects (%)” value [6] was 0% and the “Population Membrane Permeable-Phenotype (%)” value [6] was 0% and 1%. For the same compound, the “Population Mitochondria Different-Phenotype (%)” value [6] was 0%, the “Population Mitotic Cells (%)” value [6] was 30% and 21% and the “Population Normal (%)” value [6] was 100% and 99%. The “Population Pyknosed Nuclei (%)” value [6] was 13% and 7%, the “Population Tubulin-Different-Phenotype (%)” value [6] was 56% and 80% and the “Population Apoptotic (%)” value [9] was 94% and 73%. The “Population Fragmented Nuclei (%)” value [9] was 15% and 14%, the “Population Healthy Nuclei (%)” value [9] was 47% and 50% and the “Population Hoechst High Intensity Objects (%)” value [9] was 3% and 1%. For the same compound, the “Population Membrane Permeable-Phenotype (%)” value [9] was 12% and 5%, the “Population Mitochondria Different-Phenotype (%)” value [9] was 4% and 5% and the “Population Normal (%)” value [9] was 96% and 98%. For the same compound, the “Population Pyknosed Nuclei (%)” value [9] was 37% and 34% and the “Population Tubulin-Different-Phenotype (%)” value [9] was 62% and 67%.
